Reference: ChEMBL document CHEMBL1828592, “Synthesis and anti-microbial activity of some 1- substituted amino-4,6-dimethyl-2-oxo-pyridine-3-carbonitrile derivatives” (2011)
Active and inactive are the calls of the source. The rule behind the calls is not given here.

What was measured:
Staphylococcus aureus [1] = test: Antibacterial activity against Staphylococcus aureus RCMB 000106 at 10 mg/ml after 24 hrs by diffusion agar technique; assay type: functional; conditions: for zone of inhibition at 10000 µg/mL: RCMB 000106, 24 h, read-out: IZ
Summary of the method: (§1)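 Agar well diffusion: 24 h bacterial culture pellets (approx. 10^4–10^6 CFU/mL) spread on nutrient agar, pH 7.0. Wells (6 mm) loaded with 100 μL sample at 10 mg/mL in DMSO; DMSO control. Incubated 37 °C, 24 h. Inhibition zone (mm, beyond well) measured three times by caliper and averaged; three runs per strain; mean ± SD.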

Bacillus subtilis [2] = test: Antibacterial activity against Bacillus subtilis RCMB 000107 at 10 mg/ml after 24 hrs by diffusion agar technique; assay type: functional; conditions: for zone of inhibition at 10000 µg/mL: RCMB 000107, 24 h, read-out: IZ; summary of the method: as §1
Pseudomonas aeruginosa [3] = test: Antibacterial activity against Pseudomonas aeruginosa RCMB 000102 at 10 mg/ml after 24 hrs by diffusion agar technique; assay type: functional; conditions: for zone of inhibition at 10000 µg/mL: RCMB 000102, 24 h, read-out: IZ; summary of the method: as §1
Escherichia coli [4] = test: Antibacterial activity against Escherichia coli RCMB 000103 at 10 mg/ml after 24 hrs by diffusion agar technique; assay type: functional; conditions: for zone of inhibition at 10000 µg/mL: RCMB 000103, 24 h, read-out: IZ; summary of the method: as §1
Aspergillus fumigatus [5] = test: Antifungal activity against Aspergillus fumigatus RCMB 002003 at 10 mg/ml after 3 to 4 days by agar well diffusion method; assay type: functional; conditions: for zone of inhibition at 10000 µg/mL: read-out: IZ
Summary of the method: (§2)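 Patient-isolated fungi, purified by single-spore isolation, were grown 3–4 days in Sabouraud dextrose broth to about 10^5 CFU/mL. 0.1 mL was spread on Sabouraud dextrose agar. Wells were sealed at the bottom with 0.8% soft agar and loaded with 100 μL sample (10 mg/mL, DMSO); DMSO was the control. Incubated 30 °C, 3–4 days. Zone read three times by caliper and averaged; mean ± SD.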

Geotrichum candidum [6] = test: Antifungal activity against Geotrichum candidum RCMB 052006 at 10 mg/ml after 3 to 4 days by agar well diffusion method; assay type: functional; conditions: for zone of inhibition at 10000 µg/mL: read-out: IZ; summary of the method: as §2
Candida albicans [7] = test: Antifungal activity against Candida albicans RCMB 005002 at 10 mg/ml after 3 to 4 days by agar well diffusion method; assay type: functional; conditions: for zone of inhibition at 10000 µg/mL: read-out: IZ; summary of the method: as §2
[8] = test system: Syncephalastrum racemosum; test: Antifungal activity against Syncephalastrum racemosum RCMB 005003 at 10 mg/ml after 3 to 4 days by agar well diffusion method; assay type: functional, organism-based; summary of the method: as §2
Staphylococcus aureus [9] = test: Antibacterial activity against Staphylococcus aureus RCMB 000106 at 30 ug/ml after 24 hrs by diffusion agar technique; assay type: functional; conditions: RCMB 000106, 24 h, read-out: IZ
Summary of the method: (§3)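 Reference antibiotic tested at 30 μg/mL, 100 μL per 6 mm well in agar diffusion on nutrient agar (pH 7.0) seeded with approx. 10^4–10^6 CFU/mL bacteria. Incubated 37 °C for 24 h. Inhibition zone beyond well diameter (mm) read by caliper in triplicate and averaged; mean ± SD.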

Bacillus subtilis [10] = test: Antibacterial activity against Bacillus subtilis RCMB 000107 at 30 ug/ml after 24 hrs by diffusion agar technique; assay type: functional; conditions: RCMB 000107, 24 h, read-out: IZ; summary of the method: as §3
Pseudomonas aeruginosa [11] = test: Antibacterial activity against Pseudomonas aeruginosa RCMB 000102 at 30 ug/ml after 24 hrs by diffusion agar technique; assay type: functional; conditions: RCMB 000102, 24 h, read-out: IZ; summary of the method: as §3
Escherichia coli [12] = test: Antibacterial activity against Escherichia coli RCMB 000103 at 30 ug/ml after 24 hrs by diffusion agar technique; assay type: functional; conditions: RCMB 000103, 24 h, read-out: IZ
Summary of the method: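 Agar well diffusion on nutrient agar (pH 7.0) spread with centrifuged bacterial pellets from a 24 h culture, about 10^4–10^6 CFU/mL. Wells receive 100 µL of sample in DMSO: tested samples at 10 mg/mL, standard antibiotic at 30 μg/mL, DMSO as control. Incubation is 37 °C for 24 h. Inhibition zone in mm beyond the 6 mm well is measured three times by caliper and averaged. Three runs, mean ± SD.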

Aspergillus fumigatus [13] = test: Antifungal activity against Aspergillus fumigatus RCMB 002003 at 30 ug/ml after 3 to 4 days by agar well diffusion method; assay type: functional; conditions: read-out: IZ
Summary of the method: (§4)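 Reference antifungal tested at 30 μg/mL, 100 μL per well, on Sabouraud dextrose agar spread with 0.1 mL of a fungal culture at about 10^5 CFU/mL. Wells were bottom-sealed with 0.8% soft agar. Incubated 30 °C, 3–4 days. Inhibition zone (mm) measured three times by caliper and averaged; mean ± SD.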

Geotrichum candidum [14] = test: Antifungal activity against Geotrichum candidum RCMB 052006 at 30 ug/ml after 3 to 4 days by agar well diffusion method; assay type: functional; conditions: read-out: IZ; summary of the method: as §4
Candida albicans [15] = test: Antifungal activity against Candida albicans RCMB 005002 at 30 ug/ml after 3 to 4 days by agar well diffusion method; assay type: functional; conditions: read-out: IZ; summary of the method: as §4
[16] = test system: Syncephalastrum racemosum; test: Antifungal activity against Syncephalastrum racemosum RCMB 005003 at 30 ug/ml after 3 to 4 days by agar well diffusion method; assay type: functional; conditions: read-out: IZ; summary of the method: as §4

Row | SMILES | zone of inhibition at 10000 µg/mL (Staphylococcus aureus [1]) | zone of inhibition at 10000 µg/mL (Bacillus subtilis [2]) | inhibition zone (IZ) (Pseudomonas aeruginosa [3]) | inhibition zone (IZ) (Escherichia coli [4]) | zone of inhibition at 10000 µg/mL (Aspergillus fumigatus [5]) | zone of inhibition at 10000 µg/mL (Geotrichum candidum [6]) | zone of inhibition at 10000 µg/mL (Candida albicans [7]) | inhibition zone (IZ) [8] | zone of inhibition at 10000 µg/mL (Escherichia coli [4]) | other results
1 | Cc1cc(C)n(NC(=S)Nc2ccccc2)c(=O)c1C#N | 15 mm | 13.5 mm | inactive | inactive | 10.2 mm | 12 mm | 11 mm | inactive | – | –
2 | COc1ccc(-c2cc(-c3cccs3)nc3sc(C(=O)Nn4c(C)cc(C)c(C#N)c4=O)c(N)c23)cc1 | 13 mm | 14.2 mm | inactive | inactive | 11.1 mm | 14 mm | 10 mm | inactive | – | –
3 | Cc1cc(C)n(N2C(=O)c3ccccc3C2=O)c(=O)c1C#N | 24.4 mm | 25.4 mm | inactive | – | 19.2 mm | 21.4 mm | 18.2 mm | inactive | 10.8 mm | –
4 | Cc1cc(C)n(/N=C/c2ccc(F)cc2)c(=O)c1C#N | 14.9 mm | 15.2 mm | inactive | inactive | – | – | – | inactive | – | inhibition zone (IZ) (Aspergillus fumigatus [5]): inactive; inhibition zone (IZ) (Geotrichum candidum [6]): inactive; inhibition zone (IZ) (Candida albicans [7]): inactive
5 | Cc1cc(C)n(/N=C/c2cn(-c3ccccc3)nc2-c2cc3ccccc3o2)c(=O)c1C#N | 21.2 mm | 23.2 mm | inactive | – | 14.2 mm | 16.5 mm | 15.5 mm | inactive | 11.5 mm | –
6 | Cc1cc(C)n(/N=C/c2cc3ccccc3n3nnnc23)c(=O)c1C#N | 18.6 mm | 17.3 mm | inactive | – | 11.2 mm | 13.4 mm | 11.4 mm | inactive | 9.3 mm | –
7 | Cc1cc(C)n(/N=C/c2c(C)nn(-c3ccccc3)c2Cl)c(=O)c1C#N | – | – | inactive | inactive | 10.3 mm | 11.5 mm | 13.2 mm | inactive | – | inhibition zone (IZ) (Staphylococcus aureus [1]): inactive; inhibition zone (IZ) (Bacillus subtilis [2]): inactive
8 | Cc1cc(C)n(NC(=O)Nc2ccccc2)c(=O)c1C#N | 7.2 mm | 10.4 mm | inactive | – | 9.2 mm | 10.4 mm | 7.4 mm | inactive | 11.4 mm | –
9 | Cc1cc(C)n(/N=C/c2cccs2)c(=O)c1C#N | 14 mm | – | – | inactive | 11 mm | 13 mm | 12 mm | inactive | – | inhibition zone (IZ) (Bacillus subtilis [2]): inactive; zone of inhibition at 10000 µg/mL (Pseudomonas aeruginosa [3]): 14 mm
10 | Cc1cc(C)n(NC(=O)C(=O)CC(=O)c2cc3ccccc3o2)c(=O)c1C#N | 20.4 mm | 21.8 mm | inactive | – | – | – | – | inactive | 7.4 mm | inhibition zone (IZ) (Aspergillus fumigatus [5]): inactive; inhibition zone (IZ) (Geotrichum candidum [6]): inactive; inhibition zone (IZ) (Candida albicans [7]): inactive
11 | Cc1ccc2c(c1)cc(/C=N/n1c(C)cc(C)c(C#N)c1=O)c1nnnn12 | 23.2 mm | 24.3 mm | inactive | – | 15.2 mm | 18.4 mm | 15.4 mm | inactive | 11.2 mm | –
12 | Cc1cc(C)n(/N=C/c2cc3ccccc3nc2Cl)c(=O)c1C#N | – | – | inactive | inactive | 13.3 mm | 12.4 mm | 10.2 mm | inactive | – | inhibition zone (IZ) (Staphylococcus aureus [1]): inactive; inhibition zone (IZ) (Bacillus subtilis [2]): inactive
13 | Cc1cc(C)n(N/C=C(\Nn2c(C)cc(C)c(C#N)c2=O)c2ccccc2)c(=O)c1C#N | 15 mm | 13.5 mm | inactive | – | 10 mm | 12 mm | 11 mm | inactive | 11.5 mm | –
14 | Cc1ccc2nc(Cl)c(/C=N/n3c(C)cc(C)c(C#N)c3=O)cc2c1 | – | – | inactive | inactive | 14.5 mm | 13.2 mm | 12.4 mm | inactive | – | inhibition zone (IZ) (Staphylococcus aureus [1]): inactive; inhibition zone (IZ) (Bacillus subtilis [2]): inactive
15 | Cc1cc(C)n(N)c(=O)c1C#N | 14 mm | 17 mm | – | – | – | – | – | inactive | 22.8 mm | zone of inhibition at 10000 µg/mL (Pseudomonas aeruginosa [3]): 21.4 mm; inhibition zone (IZ) (Aspergillus fumigatus [5]): inactive; inhibition zone (IZ) (Geotrichum candidum [6]): inactive; inhibition zone (IZ) (Candida albicans [7]): inactive
16 | CC1(C)S[C@@H]2[C@H](NC(=O)Cc3ccccc3)C(=O)N2[C@H]1C(=O)O [PENICILLIN G] | – | – | – | – | – | – | – | – | – | zone of inhibition at 30 µg/mL (Staphylococcus aureus [9]): 29.5 mm; zone of inhibition at 30 µg/mL (Bacillus subtilis [10]): 32.6 mm; zone of inhibition at 30 µg/mL (Pseudomonas aeruginosa [11]): 28.3 mm; zone of inhibition at 30 µg/mL (Escherichia coli [12]): 33.6 mm
17 | CCC(C)n1ncn(-c2ccc(N3CCN(c4ccc(OCC5COC(Cn6cncn6)(c6ccc(Cl)cc6Cl)O5)cc4)CC3)cc2)c1=O (centres undefined) [ITRACONAZOLE] | – | – | – | – | – | – | – | – | – | zone of inhibition at 30 µg/mL (Aspergillus fumigatus [13]): 28 mm; zone of inhibition at 30 µg/mL (Geotrichum candidum [14]): 27 mm; zone of inhibition at 30 µg/mL (Candida albicans [15]): 26 mm; zone of inhibition at 30 µg/mL [16]: 22 mm
18 | CN[C@@H]1[C@H](O[C@H]2[C@H](O[C@H]3[C@H](O)[C@@H](O)[C@H](N=C(N)N)[C@@H](O)[C@@H]3N=C(N)N)O[C@@H](C)[C@]2(O)C=O)O[C@@H](CO)[C@H](O)[C@H]1O [STREPTOMYCIN] | – | – | – | – | – | – | – | – | – | zone of inhibition at 30 µg/mL (Staphylococcus aureus [9]): 25 mm; zone of inhibition at 30 µg/mL (Bacillus subtilis [10]): 29 mm; zone of inhibition at 30 µg/mL (Pseudomonas aeruginosa [11]): 24 mm; zone of inhibition at 30 µg/mL (Escherichia coli [12]): 25 mm
19 | Clc1ccccc1C(c1ccccc1)(c1ccccc1)n1ccnc1 [CLOTRIMAZOLE] | – | – | – | – | – | – | – | – | – | zone of inhibition at 30 µg/mL (Aspergillus fumigatus [13]): 26 mm; zone of inhibition at 30 µg/mL (Geotrichum candidum [14]): 23 mm; zone of inhibition at 30 µg/mL (Candida albicans [15]): 18 mm; zone of inhibition at 30 µg/mL [16]: 20 mm
20 | Cc1cc(C)n(N2C(=O)c3c(Br)c(Br)c(Br)c(Br)c3C2=O)c(=O)c1C#N | 26.4 mm | 26.4 mm | inactive | – | 22.5 mm | 23.5 mm | 20.2 mm | inactive | 12.6 mm | –
